ChEMBL document CHEMBL3352171, “Synthesis and biological evaluation of andrographolide analogues as anti-cancer agents” (Eur J Med Chem, 2014)
Calls of active or inactive are those of the source. The calls are words filed in the database; no cut-off is given here.

What was measured:
HEK293 [1] = experiment: Reduction in NFkappaB expression in HEK293 cells at LC50 level after 48 hrs by Western blot method; type: functional, cell-based; conditions: Homo sapiens
HEK293 [2] = experiment: Increase in p53 expression in HEK293 cells at LC50 level after 48 hrs by Western blot method; type: functional, cell-based; conditions: Homo sapiens
HEK293 [3] = experiment: Induction of cell cycle arrest in HEK293 cells assessed as accumulation at G2/M phase at 5 uM after 48 hrs by propidium iodide staining based flow cytometry (reference value: 2.63 +/- 0.7%); type: functional, Homo sapiens
Bos taurus = organism: Bos taurus; experiment: Induction of conformational changes in calf thymus DNA assessed as B-DNA conformation changes at 100 uM after 2 hrs by CD spectroscopy
HEK293 [4] = experiment: Induction of cell cycle arrest in HEK293 cells assessed as accumulation at S phase at 5 uM after 48 hrs by propidium iodide staining based flow cytometry (reference value: 19.9 +/- 0.5%); type: functional, Homo sapiens
HEK293 [5] = experiment: Increase in PARP cleavage in HEK293 cells at LC50 level after 48 hrs by Western blot method; type: functional, cell-based; conditions: Homo sapiens
HEK293 [6] = experiment: Induction of apoptosis in HEK293 cells at 10 uM after 48 hrs by propidium iodide staining based flow cytometry (reference value: 24.26 +/- 0.8%); type: functional, Homo sapiens
HEK293 [7] = experiment: Increase in PARP cleavage in p53 deficient HEK293 cells at LC50 level after 48 hrs by Western blot method; type: functional, cell-based; conditions: Homo sapiens
HEK293 [8] = experiment: Induction of apoptosis in HEK293 cells at 5 uM after 48 hrs by propidium iodide staining based flow cytometry (reference value: 24.26 +/- 0.8%); type: functional, Homo sapiens
HEK293 [9] = experiment: Induction of cell cycle arrest in HEK293 cells assessed as accumulation at G1 phase at 5 uM after 48 hrs by propidium iodide staining based flow cytometry (reference value: 53.21 +/- 0.8%); type: functional, Homo sapiens
HEK293 [10] = experiment: Induction of cell cycle arrest in HEK293 cells assessed as accumulation at G1 phase at 15 uM after 48 hrs by propidium iodide staining based flow cytometry (reference value: 53.21 +/- 0.8%); type: functional, Homo sapiens
Calf thymus DNA = experiment: Binding affinity to calf thymus DNA assessed as reduction of DNA absorption band at 260 nanometer at 3.33 to 20 uM after 2 hrs by UV-visible absorption spectroscopy; type: nucleic-acid assay; conditions: Bos taurus
Method in brief: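 CT-DNA at fixed […] in 50 mM Tris-HCl/NaCl pH 7.5, incubated with compound for 2 h at 37 °C, scanned 200–400 nm after dilution. Spectra normalized at 230 nm. Fraction bound q from absorbance near 260 nm; Boltzmann fit, Kb as reciprocal of half-saturation concentration.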

Which Activity (HEK293 [1]) does the source give for C=C1CC[C@@H]2[C@](C)(CO)[C@H](O)CC[C@@]2(C)[C@@H]1C/C=C1/C(=O)OC[C@H]1OC(=O)CI here?
Its Activity is “Active”.

What about the Activity (HEK293 [2]) of the same compound?
The Activity was “Active”.

What about the Activity (HEK293 [3]) of the same compound?
Its Activity is 2.14%.

What about the Activity (Bos taurus) of the same compound?
The Activity was “inactive”.

What about the Activity (HEK293 [4]) of the same compound?
The Activity was 9.21%.

What about the Activity (HEK293 [5]) of the same compound?
The Activity was “Active”.

What about the Activity (HEK293 [6]) of the same compound?
Its Activity is 74.03%.

What about the Activity (HEK293 [7]) of the same compound?
Its Activity is “inactive”.

What about the Activity (HEK293 [8]) of the same compound?
Its Activity is 43.09%.

What about the Activity (HEK293 [9]) of the same compound?
Its Activity is 24.77%.

And the Activity (HEK293 [10])?
Its Activity is 14.8%.

What about the Activity (Calf thymus DNA) of the same compound?
Its Activity is “Active”.
